# Data as given in PubChem BioAssay AID492951 (Molecular Libraries Program, Specialized Chemistry Center, …, 2010).
# Values without a mark were called inactive. Calls of active or inactive are those of the source.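 The calls were made as follows: active = inhibition above 10%; inactive = the rest.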
# Biological target: Hexokinase-4 (Homo sapiens) (UniProt P35557)
# Assay: hGlck enzyme activity off-target inhibitors – biochemical, recombinant hGlck, counter-screen for TbHK1 inhibitor project (AID 492951)
# Conditions: G6PDH-coupled NADH absorbance 340 nm, at 10 µM; active compounds read high
# How it was run: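 Technique – A340 of NADH · Material – recombinant human glucokinase, G6PDH-coupled · Medium – TEA buffer pH 7.9 with 3.3 mM MgCl2, 0.75 mM NAD+ · Doses – single final test compound dose of 10 µM · Repeats – three replicates per compound · Times – 10 min preincubation at room temperature · Also added – glucose 20 mM and ATP 1 mM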
# Hexokinase-4 (Homo sapiens), sequence (P35557 whole entry, looked up): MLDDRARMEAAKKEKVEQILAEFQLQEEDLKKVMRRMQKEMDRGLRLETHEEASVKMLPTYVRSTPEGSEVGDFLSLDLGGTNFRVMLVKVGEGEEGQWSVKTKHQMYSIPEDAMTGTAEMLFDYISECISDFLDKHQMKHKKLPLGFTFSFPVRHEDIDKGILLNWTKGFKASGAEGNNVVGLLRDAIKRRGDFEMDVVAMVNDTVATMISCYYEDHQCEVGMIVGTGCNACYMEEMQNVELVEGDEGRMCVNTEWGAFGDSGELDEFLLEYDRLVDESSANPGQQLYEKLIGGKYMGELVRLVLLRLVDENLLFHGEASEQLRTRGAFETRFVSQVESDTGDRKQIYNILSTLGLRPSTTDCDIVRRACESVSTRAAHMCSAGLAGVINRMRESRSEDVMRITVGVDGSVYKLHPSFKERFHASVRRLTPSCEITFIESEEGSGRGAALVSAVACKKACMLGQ
SMILES,outcome,inhibition
COc1ccc(C(=O)Nc2ccccc2C(=O)O)cc1,inactive,
COc1ccc(-n2sc3ccccc3c2=O)cc1,inactive,
COc1ccc(C(=O)Nc2cc(C(=O)O)ccc2Cl)cc1,inactive,
O=C(O)c1ccccc1NC(=O)c1ccccc1C(=O)O,inactive,
COc1ccc(C(=O)Nc2cc(Cl)ccc2O)cc1,,22.2% (active)
N#Cc1ccc2sn(-c3ccccc3)c(=O)c2c1,,4.3%
O=c1c2ccccc2sn1-c1ccc(Cl)cc1Cl,,65.6% (active)
COc1ccc(C(=O)Nc2cc(Cl)ccc2C(=O)O)cn1,inactive,
COc1ccc2c(=O)n(-c3ccccc3)sc2c1,inactive,
CC(=O)Nc1ccc2sn(-c3ccccc3)c(=O)c2c1,,51.9% (active)
O=C(Cn1sc2ccccc2c1=O)N1CCCCC1,inactive,
O=c1c2cc(N3CCOCC3)ccc2sn1-c1ccccc1,inactive,
Cc1ccc(C(=O)Nc2cc(Cl)ccc2C(=O)O)cc1,inactive,
O=C(Nc1cc(Cl)ccc1C(=O)O)c1ccc(-c2cccs2)cc1,,30.3% (active)
Cc1ccc(-n2sc3ccccc3c2=O)cc1,,26.1% (active)
O=C(Nc1cc(Cl)ccc1C(=O)O)c1ccccc1,inactive,
CCOc1ccc(C(=O)Nc2cc(Cl)ccc2C(=O)O)cc1,,9.4%
CC(C)Cc1ccc(C(=O)Nc2cc(Cl)ccc2C(=O)O)cc1,,19.5% (active)
COc1ccc(C(=O)Nc2cc(Cl)ccc2[N+](=O)[O-])cc1,inactive,

SMILES,outcome,inhibition
COc1ccc(Nc2cc(Cl)ccc2C(=O)O)cc1,inactive,
O=c1c2cccnc2sn1-c1ccccc1,,91.5% (active)
O=c1c2ccc(Br)cc2sn1-c1ccccc1,,33.8% (active)
O=C(Nc1ccc([N+](=O)[O-])cc1Cl)c1cc(Cl)ccc1O,,32.1% (active)
COc1ccc(C(=O)NCC(=O)O)cc1,,20.5% (active)
COc1ccc(C(=O)Nc2cc(Cl)ccc2C(=O)O)cc1OC,,20.1% (active)
COc1cccc(NC(=O)Cn2sc3ccccc3c2=O)c1,,2.9%
COc1ccc(-c2cc3ccccc3[nH]2)cc1,,30.3% (active)
Cn1c2ccccc2c(=O)n1-c1ccccc1,inactive,
O=C(Cn1sc2ccccc2c1=O)Nc1ccccc1Br,,9%
CN(Cc1ccccc1)C(=O)Cn1sc2ccccc2c1=O,,30.6% (active)
Cc1ccccc1-n1sc2cc(F)ccc2c1=O,inactive,
CC(C)(C)c1ccc(C(=O)Nc2cc(Cl)c(Cl)cc2C(=O)O)cc1,inactive,
O=c1c2cc(C(F)(F)F)ccc2sn1-c1ccccc1,,45.7% (active)
C=C(C)c1ccc(C(=O)Nc2cc(Cl)ccc2C(=O)O)cc1,,25.9% (active)
COc1ccc(C(=O)NC(CC(=O)O)c2ccccc2)cc1 (stereo not drawn),,4%
N#Cc1ccc2c(=O)n(-c3ccccc3)sc2c1,,54% (active)
COc1cccc(CC(=O)Nc2cc(Cl)ccc2C(=O)O)c1,inactive,
O=C(Cn1sc2ccccc2c1=O)NC1CCCCC1,,8.01%
